Reference: ChEMBL document CHEMBL3632461 (J Med Chem, 2015)

Assays:
[1] = Oral bioavailability in Beagle dog at 3 or 5 mg/kg; format: ADME, organism-based, Canis lupus familiaris; details: in vivo
Method in brief: (§1)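 Male CD-1 mice, Wistar-Han rats, beagle dogs and cynomolgus monkeys, fasted overnight and fed after dosing. Given po at 3 or 5 mg/kg in 0.5% methylcellulose, with an iv reference dose of 1 mg/kg. Bioavailability derived from plasma concentration−time data; mean ± SD (n = 3) or individual values (n = 2).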

[2] = Oral bioavailability in Wistar rat at 3 or 5 mg/kg; format: ADME, organism-based; details: in vivo; method in brief: as §1
Hepatocyte [3] = assay: Intrinsic apparent clearance in human hepatocytes assessed per 10^6 cells; format: ADME, cell-based
Method in brief: (§2)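 Stability incubations in NADPH-supplemented human liver microsomes or cryopreserved human hepatocytes. Total apparent intrinsic clearance scaled from the in vitro half-life; microsomes reported per mg protein, hepatocytes per 10⁶ cells.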

Liver microsome = assay: Intrinsic apparent clearance in human liver microsomes; format: ADME; method in brief: as §2
[4] = Lipophilicity, log D of the compound at pH 7.4 by shake-flask method; format: physicochemical; details: buffer
[5] = molecular target: T1, Thyroid peroxidase (Homo sapiens) (UniProt P07202); assay: Inhibition of TPO (unknown origin) using Amplex Red as substrate assessed as formation of resorufin by measuring ratio of Kinact to Ki measured every 20 secs by spectrophotometric analysis
T1 sequence (whole entry): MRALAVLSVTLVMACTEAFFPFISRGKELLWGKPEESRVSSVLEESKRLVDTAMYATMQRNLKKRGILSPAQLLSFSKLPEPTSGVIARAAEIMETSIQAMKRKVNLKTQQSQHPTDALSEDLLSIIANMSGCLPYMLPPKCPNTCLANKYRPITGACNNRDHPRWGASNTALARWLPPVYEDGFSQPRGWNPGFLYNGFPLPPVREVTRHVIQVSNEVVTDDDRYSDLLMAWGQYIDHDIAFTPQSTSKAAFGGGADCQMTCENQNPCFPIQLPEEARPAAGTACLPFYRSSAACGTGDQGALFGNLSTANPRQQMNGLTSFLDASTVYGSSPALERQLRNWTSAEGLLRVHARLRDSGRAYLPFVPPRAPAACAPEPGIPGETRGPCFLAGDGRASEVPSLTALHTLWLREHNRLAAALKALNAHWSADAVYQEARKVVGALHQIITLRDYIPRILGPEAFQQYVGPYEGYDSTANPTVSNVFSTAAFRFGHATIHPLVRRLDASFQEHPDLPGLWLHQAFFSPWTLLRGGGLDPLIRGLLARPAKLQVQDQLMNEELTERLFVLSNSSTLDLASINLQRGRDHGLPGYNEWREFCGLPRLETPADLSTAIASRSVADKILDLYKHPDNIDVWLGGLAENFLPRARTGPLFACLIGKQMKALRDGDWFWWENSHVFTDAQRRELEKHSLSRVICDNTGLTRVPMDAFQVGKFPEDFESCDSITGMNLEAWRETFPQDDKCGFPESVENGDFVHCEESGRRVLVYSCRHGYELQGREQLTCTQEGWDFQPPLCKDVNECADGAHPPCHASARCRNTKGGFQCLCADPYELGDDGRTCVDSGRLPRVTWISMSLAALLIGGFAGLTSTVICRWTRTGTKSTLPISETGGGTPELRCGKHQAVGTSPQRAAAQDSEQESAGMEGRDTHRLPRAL
Method in brief: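 Amplex Red oxidation to resorufin in 50 mM sodium phosphate pH 7.4, 150 mM NaCl, 1 mM DTPA, 2 μM H2O2, 30 μM Amplex Red, 2% DMSO. Reaction started by adding TPO. Background rate measured with bovine catalase added and subtracted. Fluorescence (ex 530/em 580) read every 20 s at room temperature. kinact/KI taken from initial rates over the first 300 s. Geometric mean of at least two experiments.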

[6] = Tmax in Wistar rat at 3 or 5 mg/kg, po; format: ADME, organism-based; details: in vivo
Method in brief: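 Male animals (CD-1 mice 25−35 g, cannulated Wistar-Han rats 250 g, beagle dogs 12 kg, cynomolgus monkeys 7 kg), fasted overnight and fed 1.0 or 2.0 h after dosing, water ad libitum. Oral dose 3 or 5 mg/kg in 0.5% methylcellulose. Parameters calculated from plasma concentration−time data; mean ± SD for n = 3, individual values for n = 2.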

[7] = Plasma clearance in cynomolgus monkey at 1 mg/kg, iv and 3 or 5 mg/kg, po; format: ADME, organism-based, Macaca fascicularis
Method in brief: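 Male CD-1 mice (25−35 g), cannulated Wistar-Han rats (250 g), beagle dogs (12 kg) and cynomolgus monkeys (7 kg), fasted overnight and fed 1.0 or 2.0 h after dosing. iv 1 mg/kg in saline or 12% sulfobutyl ether β-cyclodextrin; po 3 or 5 mg/kg in 0.5% methylcellulose. Parameters calculated from plasma concentration−time data; mean ± SD for n = 3, individual values for n = 2.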

Cytochrome P450 2B6 = molecular target: T2, Cytochrome P450 2B6 (Homo sapiens, UniProt P20813); assay: Reversible inhibition of CYP2B6 bupropion hydroxylase activity in human liver microsomes by LC-MS/MS analysis; format: ADME
T2 sequence (P20813 whole entry): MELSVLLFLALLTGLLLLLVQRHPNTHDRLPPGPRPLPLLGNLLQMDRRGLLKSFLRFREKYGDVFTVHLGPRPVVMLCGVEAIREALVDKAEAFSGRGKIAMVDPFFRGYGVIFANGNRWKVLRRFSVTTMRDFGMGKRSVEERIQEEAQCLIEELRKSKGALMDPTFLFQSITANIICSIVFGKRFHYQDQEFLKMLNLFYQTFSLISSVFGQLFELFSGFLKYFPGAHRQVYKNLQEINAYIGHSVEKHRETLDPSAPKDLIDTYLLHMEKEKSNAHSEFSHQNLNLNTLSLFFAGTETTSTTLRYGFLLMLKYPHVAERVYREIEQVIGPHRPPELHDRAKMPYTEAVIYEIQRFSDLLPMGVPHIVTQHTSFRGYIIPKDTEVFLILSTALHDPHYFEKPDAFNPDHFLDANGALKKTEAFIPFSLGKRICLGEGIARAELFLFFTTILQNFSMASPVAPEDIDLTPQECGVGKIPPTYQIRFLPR
Method in brief: (§3)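 Reversible inhibition of the major CYP enzymes tested in human liver microsomes using established protocols.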

[8] = Fraction unbound in monkey plasma at 2 uM by equilibrium dialysis method; format: ADME, cell-free, Macaca mulatta; details: rhesus monkey
Method in brief: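 Compound at 2 μM in mouse, rat, dog, monkey or human plasma; unbound fraction measured by equilibrium dialysis and reported as a mean.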

Cynomolgus monkey = assay: In vivo inhibition of MPO in LPS-stimulated po dosed cynomolgous monkey administered 1 hr post LPS challenge measured after 2 hrs; format: functional, organism-based; details: Macaca fascicularis
Method in brief: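 Randomized crossover design in cynomolgus monkeys given iv LPS, then oral vehicle or compound (5, 20, 80 mg/kg) 1 h later. Heparinized plasma collected 2 h after dosing. Total MPO captured on anti-MPO antibody plates, plasma exchanged for drug-free medium, and residual activity read by Amplex Red peroxidation. EC₅₀ from a mixed-effect sigmoid model of exposure versus activity.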

Hepatocyte [9] = assay: Metabolic stability in cryopreserved human hepatocytes assessed as GSH adduct formation; format: ADME, cell-based
Method in brief: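 Incubation in NADPH-supplemented human liver microsomes or cryopreserved human hepatocytes, examined for glutathione adduct formation.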

Cytochrome P450 2C19 = Cytochrome P450 2C19 (Homo sapiens, UniProt P33261); assay: Reversible inhibition of CYP2C19 (S)-Mephenytoin 4'-hydroxylase activity in human liver microsomes by LC-MS/MS analysis; format: ADME; method in brief: as §3
Sequence of Cytochrome P450 2C19 (P33261 whole entry): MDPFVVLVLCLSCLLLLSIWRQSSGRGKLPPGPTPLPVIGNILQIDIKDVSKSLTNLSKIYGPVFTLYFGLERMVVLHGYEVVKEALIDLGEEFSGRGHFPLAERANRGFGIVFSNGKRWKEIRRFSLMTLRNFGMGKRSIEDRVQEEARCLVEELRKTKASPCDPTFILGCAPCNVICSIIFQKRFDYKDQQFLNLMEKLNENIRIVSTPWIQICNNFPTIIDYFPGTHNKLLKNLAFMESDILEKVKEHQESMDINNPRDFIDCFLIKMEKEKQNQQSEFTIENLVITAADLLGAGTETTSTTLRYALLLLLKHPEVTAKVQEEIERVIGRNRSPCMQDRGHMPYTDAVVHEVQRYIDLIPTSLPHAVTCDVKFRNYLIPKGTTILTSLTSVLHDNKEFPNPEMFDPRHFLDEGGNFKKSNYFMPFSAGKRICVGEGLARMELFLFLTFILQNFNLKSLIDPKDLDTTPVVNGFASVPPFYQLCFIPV

With `COc1ccc(OC)c(-c2cc(=O)[nH]c(=S)n2CC(N)=O)c1` the bioavailability [1] was 100%, the bioavailability [2] was 61% and the “CLH(app)” value (Hepatocyte [3]) was under 6 µL/min. It also gave a CLH(app) (Liver microsome) of under 8 µL/min/mg, a logD [4] of 0.34 and a log(ratio) [5] of under 0.5. It also gave a Tmax [6] of 40.2 min.
With `COc1ccc(-c2cc(=O)[nH]c(=S)n2CCO)c(OC)c1` the bioavailability [1] was 16%, the bioavailability [2] was 8% and the “CLH(app)” value (Hepatocyte [3]) was under 6 µL/min. For the same compound, the CLH(app) (Liver microsome) was under 8 µL/min/mg, the logD [4] was 1.1 and the log(ratio) [5] was under 0.5. The Tmax [6] was 78 min.
With `COc1ccc(-c2cc(=O)[nH]c(=S)n2CC(N)=O)c(OC)c1` the bioavailability [1] was 31%, the bioavailability [2] was 76% and the “CLH(app)” value (Hepatocyte [3]) was under 6 µL/min. For the same compound, the CLH(app) (Liver microsome) was under 8 µL/min/mg, the logD [4] was 0.59 and the log(ratio) [5] was under 0.5. For the same compound, the Tmax [6] was 30 min.
Work on `COc1ccc(Cl)cc1-c1cc(=O)[nH]c(=S)n1CC(N)=O` [PF-06282999] yielded a bioavailability [1] of 75%, a clearance [7] of 10.3 mL/min/kg and an IC50 (Cytochrome P450 2B6) of over 100 µM. For the same compound, the fraction unbound at 2 µM [8] was 0.536, the bioavailability [2] was 86% and the EC50 (Cynomolgus monkey) was 3.8 µM. The Stability (Hepatocyte [9]) was “Stable”, the “CLH(app)” value (Hepatocyte [3]) was under 6 µL/min and the CLH(app) (Liver microsome) was under 8 µL/min/mg. It also gave a logD [4] of 0.81, a Tmax [6] of 46.8 min and an IC50 (Cytochrome P450 2C19) of over 100 µM.
With `COc1ccc(-c2cc(=O)[nH]c(=S)n2CCN)c(OC)c1` the bioavailability [1] was 84%, the bioavailability [2] was 91% and the “CLH(app)” value (Hepatocyte [3]) was 2.9 µL/min. For the same compound, the CLH(app) (Liver microsome) was 8.8 µL/min/mg, the logD [4] was -0.17 and the log(ratio) [5] was under 0.5. The Tmax [6] was 22.8 min.
